HIV Rev-RRE inh: disrupts HIV-1 Rev binding to RRE RNA; actives 0.79% (n = 97,000); P05866; Rev peptide-RRE RNA binding, FRET; inhibition, % at 8 µM;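 active = inhibition above the screen-wide mean plus 3 SD, cut at about 35% in these data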;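 also: 0% = median DMSO wells and 100% = median Neomycin B control wells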
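Test system: Cy5-tagged RRE RNA duplex with fluorescein-tagged Rev peptide | Read-out: % inhibition of FRET ratio versus controls | Probe or stimulus: Labelled Rev peptide | Incubation: 5 min RNA-compound premix plus 15 min binding step, 25 °C | Technique: FRET fluorescence readout | Benchmarks: DMSO low control, neomycin B high control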
sEH inhibitor: soluble epoxide hydrolase (human) inhibition; P34913; recombinant human sEH enzymatic activity assay; inhibition, % at 2 µM; actives 0.34% (n = 91,000); in the data active = inhibition above about 80%
ERb coact inh: ER-beta (human) coactivator binding inhibition; TR-FRET ER-beta LBD / SRC1-Cy5 peptide binding; receptor agonist-loaded with 1 µM estradiol; inhibition, % at 25.6 µM; Q92731; actives 1.3% (n = 86,000);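 active = compounds whose percent inhibition of the receptor-coactivator binding signal exceeds about 50% in the single-dose screen, limit read from the data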;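 also: 0% = receptor plus peptide wells without compound and 100% = peptide-only wells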
sEH act: increases human soluble epoxide hydrolase activity. P34913. purified human sEH enzymatic activity, activator screen. activation, % at 2 µM. actives 0.04% (n = 91,000); in the data active = activation above about 37%
ERa coact inh: ER-alpha (human) coactivator binding inhibition. P03372. TR-FRET ER-alpha LBD / SRC-1 peptide, estradiol-bound. inhibition, % at 25.6 µM. actives 1.7% (n = 86,000). AID 629; in the data active = inhibition above about 50%;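 also: 0% = receptor plus peptide control and 100% = peptide only without receptor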
Target sequence (P03372 whole entry, looked up, the tested form may be a part): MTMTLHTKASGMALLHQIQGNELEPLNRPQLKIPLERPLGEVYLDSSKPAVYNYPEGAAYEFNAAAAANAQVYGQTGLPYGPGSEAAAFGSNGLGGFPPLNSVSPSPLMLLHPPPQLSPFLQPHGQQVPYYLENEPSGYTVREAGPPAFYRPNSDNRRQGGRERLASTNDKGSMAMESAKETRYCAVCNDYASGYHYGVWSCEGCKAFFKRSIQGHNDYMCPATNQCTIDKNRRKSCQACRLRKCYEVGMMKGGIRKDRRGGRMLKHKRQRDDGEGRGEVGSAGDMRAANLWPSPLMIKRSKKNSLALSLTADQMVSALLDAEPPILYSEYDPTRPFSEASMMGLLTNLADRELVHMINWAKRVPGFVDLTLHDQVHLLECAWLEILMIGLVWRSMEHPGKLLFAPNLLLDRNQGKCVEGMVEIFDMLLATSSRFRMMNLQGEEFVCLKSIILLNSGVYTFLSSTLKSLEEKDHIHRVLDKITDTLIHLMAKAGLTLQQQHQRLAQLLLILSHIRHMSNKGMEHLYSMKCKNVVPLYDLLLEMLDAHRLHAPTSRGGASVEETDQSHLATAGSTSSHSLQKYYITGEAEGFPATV
ERa SRC1 pot: enhances coactivator binding to human estrogen receptor alpha | P03372 | TR-FRET ERalpha-LBD/SRC-Cy5 coactivator binding, 2 h; 100 = basal binding, no effect | coactivator binding (% of control), % at 25.6 µM | actives 1.3% (n = 86,000); in the data active = activity above about 200%;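 also: binding measured in presence of low estradiol as agonist stimulus; 0% = peptide alone without receptor and 100% = receptor with peptide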
Starred values were filed as active, the others as inactive; [ ] = remark or other dose. Shown are actives, neighbours in structure and some others; about 3.5% of the full set was active somewhere.

CC(=O)c1ccc(NC(=O)c2cn(-c3ccccc3)nc2-c2ccncc2)cc1 was read as HIV Rev-RRE inh 4.
For COc1ccc(-c2cc3nc4c(c(N5CCC6(CC5)OCCO6)n3n2)CCCC4)cc1 the results were ERb coact inh 7, ERa coact inh 6 and ERa SRC1 pot 148.
O=C(NCc1ccncc1)C1CCN(S(=O)(=O)Cc2ccccc2)CC1 was read as HIV Rev-RRE inh 3, sEH inhibitor 6, ERb coact inh -9, sEH act -6, ERa coact inh -1 and ERa SRC1 pot 109.
`CCN(CC)c1ccc(C=Nc2ccc(N(C)C)cc2)c(O)c1` gave HIV Rev-RRE inh 81*[fluorescence artefact?], sEH inhibitor 2, ERb coact inh 9, sEH act 1, ERa coact inh 2 and ERa SRC1 pot 88.
COc1ccccc1CN=Cc1[nH]c2ccc(Br)c(Cl)c2c1O was read as HIV Rev-RRE inh 87*[fluorescence artefact?], sEH inhibitor -7, ERb coact inh 13, sEH act 8, ERa coact inh 10 and ERa SRC1 pot 96.
For O=C(Nc1cnc2ccccc2c1)C1COc2ccccc2O1 (configuration not stated) the results were HIV Rev-RRE inh 4, sEH inhibitor 4, ERb coact inh -8, sEH act -4, ERa coact inh -2 and ERa SRC1 pot 117.
`CCCCOc1ccc(C2CC(=O)NC2=O)cc1` (configuration not stated) gave HIV Rev-RRE inh 1, sEH inhibitor -11, ERb coact inh -4, sEH act 13, ERa coact inh 1 and ERa SRC1 pot 111.
Clc1ccc2oc(-c3cccnc3)nc2c1 was read as HIV Rev-RRE inh 1, sEH inhibitor -14, ERb coact inh -9, sEH act 12, ERa coact inh -12 and ERa SRC1 pot 105.
`CC(C)c1cc(=O)oc2c3c4c(cc12)CCCN4CCC3` gave ERb coact inh 2, ERa coact inh 11 and ERa SRC1 pot 86.
For CN1CCN(S(=O)(=O)c2ccc(NC(=O)c3csc4ccccc34)cc2)CC1 the results were HIV Rev-RRE inh 7, sEH inhibitor 75, ERb coact inh -13, sEH act -75, ERa coact inh 1 and ERa SRC1 pot 109.
Screening Cc1ccc(Oc2cc(-n3nc(C)cc3C)ncn2)cc1 returned HIV Rev-RRE inh 8, sEH inhibitor -2, ERb coact inh -13, sEH act 2, ERa coact inh -2 and ERa SRC1 pot 113.
CSCCC1(C(=O)O)NC(c2ccccc2O)C2C(=O)N(C(C)C)C(=O)C21 (configuration not stated) was read as HIV Rev-RRE inh 7, sEH inhibitor 5, ERb coact inh -4, sEH act -3, ERa coact inh 84*[fluorescence artefact?] and ERa SRC1 pot 112.
COc1ccc(CC(C)N2CCN(Cc3ccccc3)CC2)c(OC)c1 (configuration not stated) was read as HIV Rev-RRE inh -1, sEH inhibitor -9, ERb coact inh 2, sEH act 10, ERa coact inh 6 and ERa SRC1 pot 120.
Screening COc1ccc(-c2nc3c(c(=O)[nH]c(=O)n3Cc3ccccc3)n2Cc2ccccc2)cc1 returned HIV Rev-RRE inh 8, sEH inhibitor -2 and sEH act 0.
`CCn1c2ccccc2c2nc3ccccc3nc21` gave HIV Rev-RRE inh 15, sEH inhibitor 8, ERb coact inh 0, sEH act -9, ERa coact inh -2 and ERa SRC1 pot 94.
`CCc1nn2c(=O)cc(CSc3nc4sc5c(c4c(=O)n3C)CCCC5)nc2s1` gave HIV Rev-RRE inh -2, sEH inhibitor 2, ERb coact inh 53*[fluorescence artefact?], sEH act 3, ERa coact inh 38 and ERa SRC1 pot 85.
Screening CC(C)OCCCn1c(=N)c(C(N)=S)cc2c(=O)n3ccccc3nc21 returned HIV Rev-RRE inh 66*, sEH inhibitor -1, ERb coact inh 16, sEH act 2, ERa coact inh 38 and ERa SRC1 pot 101.
`COc1cc([C@@H]2[C@H]3CNCC=C3C(C#N)=C(N)C2(C#N)C#N)ccc1OC(C)C` gave HIV Rev-RRE inh 50*, sEH inhibitor 6, ERb coact inh 3, sEH act -4, ERa coact inh 2 and ERa SRC1 pot 89.
For Cc1cccc(NC(=O)CSc2nnc(-c3ccco3)c(-c3ccco3)n2)c1C the results were HIV Rev-RRE inh 2, sEH inhibitor 12, ERb coact inh 77*[fluorescence artefact?], sEH act -11, ERa coact inh 74*[fluorescence artefact?] and ERa SRC1 pot 32.
O=C(CSc1nnc(-c2ccc(S(=O)(=O)N3CCOCC3)cc2)o1)c1ccccc1F was read as HIV Rev-RRE inh 2, sEH inhibitor 6, ERb coact inh 12, sEH act -7, ERa coact inh 11 and ERa SRC1 pot 116.
For CCC(Sc1nc2ccccc2s1)C(=O)Nc1nnc(C)s1 (configuration not stated) the results were HIV Rev-RRE inh 0, sEH inhibitor -3 and sEH act 2.
Screening O=S1(=O)N=C(Nc2ccc(N3CCOCC3)cc2)c2ccccc21 returned HIV Rev-RRE inh 0, sEH inhibitor 6, ERb coact inh 51*[fluorescence artefact?], sEH act 0, ERa coact inh -25 and ERa SRC1 pot 80.
O=C(CCCOc1ccc(Cl)cc1Cl)N/N=C\C1CCCCC1 was read as HIV Rev-RRE inh 13, sEH inhibitor 99* and sEH act -98.
CC(=O)c1ccc(NCC(=O)N2CCN(c3ccccc3)CC2)cc1 was read as HIV Rev-RRE inh 2, sEH inhibitor 1, ERb coact inh 57*, sEH act -3, ERa coact inh 85* and ERa SRC1 pot 59.
Screening CC(=O)OC1=C(C#N)Cn2ccc3cccc1c32 returned HIV Rev-RRE inh 6, sEH inhibitor 8, ERb coact inh 46, sEH act -8, ERa coact inh 61*[fluorescence artefact?] and ERa SRC1 pot 63.
COCCCNC(=O)/C=C/c1ccc(Cl)cc1Cl was read as HIV Rev-RRE inh 2, sEH inhibitor 4 and sEH act -1.
COC(=O)c1ccc(OC(=O)c2ccc(OC)c(OC)c2)c(OC)c1 was read as HIV Rev-RRE inh 3, sEH inhibitor -36, ERb coact inh -5, sEH act 38*, ERa coact inh -4 and ERa SRC1 pot 114.
Screening Oc1ccc(C2Nc3cccc4cccc(c34)N2)c(O)c1 returned HIV Rev-RRE inh -2, sEH inhibitor -10, ERb coact inh 36, sEH act 14, ERa coact inh 28 and ERa SRC1 pot 30.
